Bioassay records: PubChem, several laboratories
This is a sample that favours compounds with a hit; in the whole collection about 2.9% have one here.
SENP1 inh: SENP1 (human) catalytic domain inhibition; recombinant SENP1 catalytic domain, CyPet-SUMO1-YPet FRET cleavage; 0.21% of 360,000 active; inhibition, % at 10 µM; Q9P0U3;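 active = inhibition at least 30% at 10 µM, raw YFP signal under a set limit, fluorescence ratio 0.5 to 1.5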
Target sequence (Q9P0U3 419-644 limits assumed): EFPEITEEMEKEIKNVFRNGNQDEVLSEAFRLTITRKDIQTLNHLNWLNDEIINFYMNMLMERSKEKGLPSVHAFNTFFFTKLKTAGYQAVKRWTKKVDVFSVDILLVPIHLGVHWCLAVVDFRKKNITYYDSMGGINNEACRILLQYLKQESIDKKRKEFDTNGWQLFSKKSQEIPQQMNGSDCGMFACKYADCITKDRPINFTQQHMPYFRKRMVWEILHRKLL
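Controls: no-enzyme wells low, DMSO-plus-enzyme wells high control. Test system: human recombinant His6-tagged SENP1 catalytic domain enzyme. Reagent: SFCypet-SUMO1-SFYpet FRET protein substrate, 25 nM final. Doses: one dose per compound, 10 µM, 0.5% DMSO. Detection: FRET, CFP and YFP emission. Timing: 50 min reaction at room temperature.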
SENP8 block-1: SENP8 protease inhibition; Q96LD8; purified SENP8, Z-RLRGG-aminoluciferin cleavage, luminescence; inhibition, % at 10 µM; 1.2% of 330,000 active; in the data active = inhibition above about 50%
Target sequence (Q96LD8 whole entry, looked up): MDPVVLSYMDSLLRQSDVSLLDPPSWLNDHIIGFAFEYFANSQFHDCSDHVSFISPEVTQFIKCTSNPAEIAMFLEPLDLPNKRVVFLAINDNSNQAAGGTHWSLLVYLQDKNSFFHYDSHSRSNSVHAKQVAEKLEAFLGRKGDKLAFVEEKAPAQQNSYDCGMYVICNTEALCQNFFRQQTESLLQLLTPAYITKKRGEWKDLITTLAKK
SENP8 block-2: SENP8 (human) protease inhibition; recombinant SENP8, Nedd8 substrate fluorescence; inhibition, % at 20 µM; 0.64% of 360,000 active; in the data active = inhibition mostly above about 40%, no sharp cut-off; inactive = mostly below about 27%
SENP7 block: blocks the human protease SENP7; inhibition, % at 5 µM; recombinant SENP7, Z-RLRGG-aminoluciferin luminescence, 40 min; 1.5% of 330,000 active; Q9BQF6;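 active = inhibition above about 50% at the single test dose, limit read from the data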
HSP90 inh: HSP90 refolding inhibition in rabbit reticulocyte lysate; AID 1789; 0.91% of 290,000 active; inhibition, % at 5.6 µM; luciferase refolding luminescence, 3 h;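 active = inhibition above the screen-wide mean plus 3 SD, computed separately per campaign, cut at about 16% in these data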;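 also: inhibitors lower the luminescence because luciferase stays unfolded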
SENP6 inh: inhibitors of human SENP6 protease | Q9GZR1 | Recombinant SENP6 catalytic domain, aminoluciferin luminescence | inhibition, % at 10 µM | 1.8% of 330,000 active | AID 2599;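 active = inhibition above about 50% at the single tested dose, limit read from the data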
SENP8 confirm: confirmation of human SENP8 protease inhibitors; shares compounds with SENP7 block; Recombinant SENP8, Z-RLRGG-aminoluciferin luminescence, 60 min; inhibition, % at 12.5 µM; 40% of 6,200 active; AID 488912;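 active = mean inhibition across replicates above about 50%, limit read from the data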
SENP6 conf: confirmation of human SENP6 protease inhibitors; AID 488915; 58% of 6,200 active; shares compounds with SENP7 block; recombinant SENP6, Z-RLRGG-aminoluciferin luminescence; inhibition, % at 12.5 µM
SENP7 conf: confirmation of human SENP7 protease inhibitors | AID 488917 | recombinant SENP7, Z-RLRGG-aminoluciferin luminescence, 40 min | inhibition, % at 12.5 µM | shares compounds with SENP7 block | 69% of 6,200 active
Casp3 SENP sel: caspase-3 inhibition (SENP selectivity assay). shares compounds with SENP7 block. purified caspase-3, Z-DEVD-aminoluciferin luminescence, 60 min. 60% of 6,200 active. inhibition, % at 12.5 µM. AID 488918;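 active = mean inhibition above about 50%, limit read from the data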
Target sequence (P42574 28-227 limits assumed): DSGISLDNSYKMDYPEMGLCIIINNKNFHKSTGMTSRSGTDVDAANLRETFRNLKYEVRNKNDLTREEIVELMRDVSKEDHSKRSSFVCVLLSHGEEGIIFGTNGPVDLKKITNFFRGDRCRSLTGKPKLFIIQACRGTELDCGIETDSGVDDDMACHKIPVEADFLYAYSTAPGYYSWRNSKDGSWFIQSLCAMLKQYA
Luc interf: interferes with luciferase luminescence in SENP counter-screen; shares compounds with SENP7 block; AID 488919; inhibition, % at 12.5 µM; Pre-incubated SENP8/Z-RLRGG-aminoluciferin, luciferase luminescence interference; 39% of 6,200 active;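 active = mean inhibition above about 50% when retested at one dose, limit read from the data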
Each line names hits and unclear results; the compound was inactive in the other large screens (follow-up assays come after a bar, where shown).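 The calls were made as follows, unless noted: active = mean inhibition above about 50% in the one-dose retest (limit read from the data); inactive = the rest.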

C(=C\c1ccccc1)/CN1CCN(C(c2ccccc2)c2nnnn2C2CCCCC2)CC1 (stereo not drawn)	none (no result: SENP8 block-1, SENP7 block, HSP90 inh, SENP6 inh)
O=C(Nc1ccc(NC(=O)c2ccco2)nc1)c1ccco1	none
CC(C)NC(=O)C1(C)CCCCN1Cc1ccc(OCc2ccccc2)cc1 (stereo not drawn)	none (no result: SENP8 block-1, SENP7 block, HSP90 inh, SENP6 inh)
Clc1ccc(-c2cc3ccccc3[nH]2)cc1	SENP6 inh 71 | SENP8 confirm inactive | SENP6 conf inactive | SENP7 conf 78 | Casp3 SENP sel inactive | Luc interf inactive
O=C(C1CC(c2ccc(F)cc2)=NO1)N1CCc2ccccc2C1 (stereo not drawn)	none
Nc1nccc(/C=C/c2ccc(Cl)cc2)n1	SENP8 block-1 75, SENP7 block 75, SENP6 inh 80 | SENP8 confirm 74 | SENP6 conf 85 | SENP7 conf 94 | Casp3 SENP sel 79 | Luc interf inactive
N/C(=N\OC(=O)c1ccc(F)cc1)c1ccccc1	SENP8 block-1 91, SENP7 block 98, SENP6 inh 97 | SENP8 confirm 96 | SENP6 conf 96 | SENP7 conf 102 | Casp3 SENP sel 97 | Luc interf 94
CN(CCCNC(=O)CSc1cc(=O)n(C)c2cc(Cl)ccc12)Cc1ccccc1	SENP7 block 75 | SENP8 confirm inactive | SENP6 conf inactive | SENP7 conf inactive | Casp3 SENP sel inactive | Luc interf inactive
Cc1c(C(=O)Nc2ccc3c(c2)OCO3)oc2ccccc12	SENP8 block-1 58, SENP7 block 67, SENP6 inh 70 | SENP8 confirm 75 | SENP6 conf 75 | SENP7 conf 92 | Casp3 SENP sel 59 | Luc interf 65
C(#CC1CCCC1)c1ccc2c(c1)COc1c3ccccc3nn1-2	none (no result: HSP90 inh)
Cc1ccccc1-c1cnc(C(O)c2ccc(C(C)(C)C)cc2)[nH]1 (stereo not drawn)	none (no result: SENP8 block-1, SENP7 block, HSP90 inh, SENP6 inh)
COc1ccc(Cn2c(C3CC3)nc3ccc(NC(=O)C4CC4)cc3c2=O)cc1	SENP7 block 67 | SENP8 confirm inactive | SENP6 conf inactive | SENP7 conf 92 | Casp3 SENP sel 58 | Luc interf inactive
CC1(C(=O)NCc2ccccc2)CCC(=O)N1CC(F)(F)F (stereo not drawn)	none (no result: SENP8 block-1, SENP7 block, HSP90 inh, SENP6 inh)
O=C(Nc1nnc(-c2ccco2)s1)c1ccccc1	SENP6 inh 68 | SENP8 confirm inactive | SENP6 conf 54 | SENP7 conf 85 | Casp3 SENP sel 77 | Luc interf inactive
CCOC(=O)c1c(C)nc2c3ccccc3ccn12	SENP8 block-1 52.7, SENP7 block 77.9, SENP6 inh 74.4 | SENP8 confirm 62.8 | SENP6 conf 59.6 | SENP7 conf 89.2 | Casp3 SENP sel 74.5 | Luc interf 64.9
COc1ccccc1/C=C/C(=O)Nc1cccnc1Cl	none
c1ccc(COc2ccc(CN3CCN(c4ccccn4)CC3)cc2)cc1	SENP6 inh 53.7 | SENP8 confirm 58.8 | SENP6 conf 53.2 | SENP7 conf 71.7 | Casp3 SENP sel inactive | Luc interf 66.5
Cc1ccc(CNc2nc3ccccc3n2C)cc1	SENP8 block-1 59, SENP7 block 72, SENP6 inh 78 | SENP8 confirm 61 | SENP6 conf 62 | SENP7 conf 91 | Casp3 SENP sel 88 | Luc interf 75
CCOc1ccc(OCc2ccc(C(=O)NN=Cc3ccc[nH]3)cc2)cc1	SENP8 block-1 71, SENP7 block 93, SENP6 inh 93 (no result: HSP90 inh) | SENP8 confirm inactive | SENP6 conf inactive | SENP7 conf inactive | Casp3 SENP sel inactive | Luc interf inactive
CC(=O)Nc1nc2cc3c(cc2s1)OCO3	SENP7 block 56.3, SENP6 inh 68.5 | SENP8 confirm inactive | SENP6 conf 52.6 | SENP7 conf 86.5 | Casp3 SENP sel 82.9 | Luc interf inactive
O=C(Nc1ccc(Cl)cc1Cl)C1=Cc2ccccc2OC1	SENP7 block 51 | SENP8 confirm inactive | SENP6 conf inactive | SENP7 conf inactive | Casp3 SENP sel inactive | Luc interf inactive
COc1cc(C=C2C(=O)c3ccccc3C2=O)ccc1O	SENP8 block-1 93, SENP7 block 94 | SENP8 confirm inactive | SENP6 conf 91 | SENP7 conf 97 | Casp3 SENP sel 80 | Luc interf 61
Cc1nnc(NC(=O)c2cc3ccccc3o2)s1	none
CCCCCC(=O)N1C[C@H](n2cc(COC(=O)c3ccccc3)nn2)[C@@H](O)C[C@@H]1c1ccc(OC)cc1	none (no result: SENP8 block-1, SENP7 block, HSP90 inh, SENP6 inh)
Cc1ccn(-c2ccc(NC(=O)c3cccs3)cc2)n1	SENP8 block-1 74, SENP7 block 80, SENP6 inh 85 | SENP8 confirm 78 | SENP6 conf 76 | SENP7 conf 94 | Casp3 SENP sel 88 | Luc interf 82
Cc1cccc(C)c1N/C=C/c1onc(C)c1[N+](=O)[O-]	none
CC(/C=N/Nc1nc(C)cc(=O)[nH]1)=C\c1ccccc1	none
O=C(COc1ccccc1)Nc1nc2cc3c(cc2s1)OCO3	none
Fc1cccc(Cl)c1/C=C/c1cnc2ccccc2n1	SENP8 block-1 96, HSP90 inh 17, SENP6 inh 96 | SENP8 confirm inactive | SENP6 conf 84 | SENP7 conf 66 | Casp3 SENP sel 58 | Luc interf 74
COc1ccc(NC(=O)C2(C)CCCN2C(=O)C(C)C)cc1OC (stereo not drawn)	none (no result: SENP8 block-1, SENP7 block, HSP90 inh, SENP6 inh)
CCN(CC)S(=O)(=O)c1ccc(NC(=O)C2CC(=O)N(c3ccc4c(c3)OCCO4)C2)cc1 (stereo not drawn)	none (no result: SENP8 block-1, SENP7 block, HSP90 inh, SENP6 inh)
COc1ccc(OC)c2c1sc(=NC(=O)C(C)(C)C)n2C	none
CCC1CSC(Nc2ccc(C(=O)/C=C/c3cccc(C)c3)cc2)=N1 (stereo not drawn)	SENP6 inh 53.8 | SENP8 confirm inactive | SENP6 conf inactive | SENP7 conf inactive | Casp3 SENP sel inactive | Luc interf inactive
CCc1ccc(-c2ccc(C(=O)O)cc2)nc1	SENP7 block 65 | SENP8 confirm 76 | SENP6 conf 74 | SENP7 conf 94 | Casp3 SENP sel 91 | Luc interf 75
CC1(C)Cc2cccc(OCC(=O)Nc3cc(S(C)(=O)=O)ccc3Cl)c2O1	none (no result: HSP90 inh)
